These results are taken from ChEMBL document CHEMBL2086275, “Docking studies, synthesis, characterization of some novel oxazine substituted 9-anilinoacridine derivatives and evaluation for their antioxidant and anticancer activities as topoisomerase II inhibitors” (Eur J Med Chem, 2012).

Holding throughout (type): functional
A short description of experiment [1]: Antitumor activity against mouse DLA cells after 3 hrs by trypan blue dye exclusion assay. In a few lines: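 DLA cells were grown in the peritoneal cavity of albino mice (25-30 g) by i.p. injection of 1×10^6 cells/mL. Cells were harvested on day 15, washed three times in HBSS and adjusted to 2×10^6 cells/mL. Cells were exposed to graded drug concentrations in PBS (1:1 volume) for 3 h at 37 °C, 5% CO2. Viability was counted by haemocytometer after 1:1 mixing with 0.4% trypan blue, and % inhibition and CTC50 were calculated.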

A short description of experiment [2]: Antioxidant activity assessed as hydrogen peroxide radical scavenging activity.
A short description of experiment [3]: Antioxidant activity assessed as inhibition of superoxide radical-induced NBT reduction by alkaline DMSO method.

SMILES strings stand for the structures. Values after ≈ are worked out from the molar mass of the structure shown. Where only a bound is given, the exact number is not on record here.

As a reminder, the CC50 is the concentration at which the toxic effect on the cells reaches its halfway point. Low values mean greater toxicity to the cells, high ones lower toxicity to the cells. One may read the IC50 as the point on the concentration scale where inhibition reaches its midpoint. Molecule `COc1cc(C2=NC(N)OC(c3ccc(Nc4c5ccccc5nc5ccccc45)cc3)=C2)ccc1O` (configuration not stated) yielded a cytotoxic concentration (CC50) in experiment [1] of 250 µg/mL (≈ 512 µM). Moreover, the results for the IC50 in experiment [2] and in experiment [3] were 14.5 µg/mL (≈ 29.7 µM) and 24.02 µg/mL (≈ 49.2 µM), respectively.
As to `O=C(/C=C/c1cccc([N+](=O)[O-])c1)c1ccc(Nc2c3ccccc3nc3ccccc23)cc1`, the IC50 was greater than 1000 µg/mL in experiment [2] and greater than 500 µg/mL in experiment [3].
The corresponding values for `COc1cc(/C=C/C(=O)c2ccc(Nc3c4ccccc4nc4ccccc34)cc2)ccc1O` are greater than 1000 µg/mL and greater than 500 µg/mL.
The corresponding values for `C/C=C/C(=O)c1ccc(Nc2c3ccccc3nc3ccccc23)cc1` are greater than 1000 µg/mL and greater than 500 µg/mL.
Consider `NC1N=C(c2cccc([N+](=O)[O-])c2)C=C(c2ccc(Nc3c4ccccc4nc4ccccc34)cc2)O1` (configuration not stated), for which the CC50 in experiment [1] came out at 600 µg/mL (≈ 1230 µM). Moreover, the IC50 is 12 µg/mL (≈ 24.6 µM) in experiment [2] and 29.03 µg/mL (≈ 59.5 µM) in experiment [3].
`NC1N=C(c2ccc(Cl)cc2)C=C(c2ccc(Nc3c4ccccc4nc4ccccc34)cc2)O1` (configuration not stated) gave a CC50 in experiment [1] of 640 µg/mL (≈ 1340 µM). Also, the half-maximal inhibitory concentration (IC50) in experiment [2] came to 30.01 µg/mL (≈ 62.9 µM); in experiment [3], 68.13 µg/mL (≈ 143 µM).
In the case of `O=C(/C=C/c1cccc(Cl)c1)c1ccc(Nc2c3ccccc3nc3ccccc23)cc1`, the results for the IC50 in experiment [2] and in experiment [3] were greater than 1000 µg/mL and greater than 500 µg/mL, respectively.
Take `NC1N=C(c2cccc(Cl)c2)C=C(c2ccc(Nc3c4ccccc4nc4ccccc34)cc2)O1` (configuration not stated): in experiment [1], the CC50 stood at 820 µg/mL (≈ 1720 µM). Also, the figures for the IC50 in experiment [2] and in experiment [3] were 36.01 µg/mL (≈ 75.5 µM) and 37.43 µg/mL (≈ 78.5 µM), respectively.
The corresponding values for `NC1N=C(c2ccc([N+](=O)[O-])cc2)C=C(c2ccc(Nc3c4ccccc4nc4ccccc34)cc2)O1` (configuration not stated) are 725 µg/mL (≈ 1490 µM), 24.03 µg/mL (≈ 49.3 µM) and 47.5 µg/mL (≈ 97.4 µM).
As to `O=C(/C=C/c1ccc([N+](=O)[O-])cc1)c1ccc(Nc2c3ccccc3nc3ccccc23)cc1`, the results for the concentration for half-maximal inhibition (IC50) in experiment [2] and in experiment [3] were greater than 1000 µg/mL and greater than 500 µg/mL, respectively.
Consider `O=C1O[C@H]([C@@H](O)CO)C(O)=C1O` [ASCORBIC ACID], for which the IC50 is 18.6 µg/mL (≈ 106 µM) in experiment [2] and 24.77 µg/mL (≈ 141 µM) in experiment [3].
`NC1N=C(c2ccccc2Cl)C=C(c2ccc(Nc3c4ccccc4nc4ccccc34)cc2)O1` (configuration not stated) registered a CC50 in experiment [1] of 590 µg/mL (≈ 1240 µM). For the same molecule, the IC50 came out at 25.01 µg/mL (≈ 52.4 µM) in experiment [2] and 32.05 µg/mL (≈ 67.2 µM) in experiment [3].
The corresponding values for `NC1N=C(c2ccc(Cl)cc2Cl)C=C(c2ccc(Nc3c4ccccc4nc4ccccc34)cc2)O1` (configuration not stated) are 180 µg/mL (≈ 352 µM), 20.03 µg/mL (≈ 39.2 µM) and 28.02 µg/mL (≈ 54.8 µM).
Consider `O=C(/C=C/c1ccc(Cl)cc1)c1ccc(Nc2c3ccccc3nc3ccccc23)cc1`, for which the half-maximal inhibitory concentration (IC50) in experiment [2] is greater than 1000 µg/mL; in experiment [3], greater than 500 µg/mL.
For the molecule `COc1ccc(C2=NC(N)OC(c3ccc(Nc4c5ccccc5nc5ccccc45)cc3)=C2)cc1OC` (configuration not stated), the CC50 in experiment [1] is 190 µg/mL (≈ 378 µM). The IC50 was 18.06 µg/mL (≈ 35.9 µM) in experiment [2] and 28.01 µg/mL (≈ 55.7 µM) in experiment [3].
As to `O=C(/C=C/c1ccc(Cl)cc1Cl)c1ccc(Nc2c3ccccc3nc3ccccc23)cc1`, the IC50 in experiment [2] is greater than 1000 µg/mL; in experiment [3], greater than 500 µg/mL.
For `COc1ccc(/C=C/C(=O)c2ccc(Nc3c4ccccc4nc4ccccc34)cc2)cc1OC`, the IC50 in experiment [2] was greater than 1000 µg/mL; in experiment [3], greater than 500 µg/mL.
The molecule `CC1=NC(N)OC(c2ccc(Nc3c4ccccc4nc4ccccc34)cc2)=C1` (configuration not stated) showed a CC50 in experiment [1] of 140 µg/mL (≈ 368 µM). Also, the values for the IC50 in experiment [2] and in experiment [3] were 14.2 µg/mL (≈ 37.3 µM) and 26.3 µg/mL (≈ 69.1 µM), respectively.
As to `O=C(/C=C/c1ccccc1)c1ccc(Nc2c3ccccc3nc3ccccc23)cc1`, the IC50 in experiment [2] is greater than 1000 µg/mL; in experiment [3] it was greater than 500 µg/mL.
`NC1N=C(c2ccccc2)C=C(c2ccc(Nc3c4ccccc4nc4ccccc34)cc2)O1` (configuration not stated) came in with a CC50 in experiment [1] of 425 µg/mL (≈ 960 µM). Besides, the results for the half-inhibitory concentration (IC50) in experiment [2] and in experiment [3] were 17.23 µg/mL (≈ 38.9 µM) and 22.27 µg/mL (≈ 50.3 µM), respectively.
Turning to `O=C(/C=C/c1ccccc1Cl)c1ccc(Nc2c3ccccc3nc3ccccc23)cc1`, the IC50 in experiment [2] was greater than 1000 µg/mL; in experiment [3], greater than 500 µg/mL.
